Measurements: ChEMBL document CHEMBL1649387, “Synthesis and evaluation of quinonoid compounds against tumor cell lines” (Eur J Med Chem, 2011)

How the values were obtained:
SF-295 [1] = experiment: Cytotoxicity against human SF295 cells after 72 hrs by MTT assay; assay type: functional, cell-based; conditions: SF-295, 72 h
HL-60 [2] = experiment: Cytotoxicity against human HL60 cells after 72 hrs by MTT assay; assay type: functional, cell-based; conditions: HL-60, 72 h
PBMC = experiment: Cytotoxicity against human PBMC cells after 72 hrs by Alamar Blue assay; assay type: cell-based
MDA-MB-435 [3] = experiment: Cytotoxicity against human MDA-MB-435 cells after 72 hrs by MTT assay; assay type: functional, cell-based; conditions: MDA-MB-435, 72 h
HCT-8 [4] = experiment: Cytotoxicity against human HCT8 cells after 72 hrs by MTT assay; assay type: functional, cell-based; conditions: HCT-8, 72 h
SF-295 [5] = experiment: Induction of apoptosis in human SF295 cells assessed as apoptotic nuclei at 5 uM after 24 hrs by acridine orange/ethidium bromide staining based fluorescence microscopy; assay type: functional
In short: (§1)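 Cells exposed 24 h, with or without 24 h pretreatment with 1-bromoheptane. Cell suspension mixed with acridine orange/ethidium bromide (each 100 in PBS) and spread on slide. 300 cells counted per point by fluorescence microscopy to give % apoptotic cells. Mean ± S.E.M. of three experiments.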

MDA-MB-435 [6] = experiment: Induction of apoptosis in human MDA-MB-435 cells assessed as apoptotic nuclei at 5 uM after 24 hrs by acridine orange/ethidium bromide staining based fluorescence microscopy; assay type: functional; in short: as §1
HL-60 [7] = experiment: Induction of apoptosis in human HL60 cells assessed as apoptotic nuclei at 5 uM after 24 hrs by acridine orange/ethidium bromide staining based fluorescence microscopy; assay type: functional; in short: as §1
HCT-8 [8] = experiment: Induction of apoptosis in human HCT8 cells assessed as apoptotic nuclei at 5 uM after 24 hrs by acridine orange/ethidium bromide staining based fluorescence microscopy; assay type: functional; in short: as §1
HCT-8 [9] = experiment: Induction of apoptosis in human HCT8 cells assessed as apoptotic nuclei at 5 uM after 24 hrs by acridine orange/ethidium bromide staining based fluorescence microscopy in presence of 1-bromoheptane; assay type: functional; in short: as §1
MDA-MB-435 [10] = experiment: Induction of apoptosis in human MDA-MB-435 cells assessed as apoptotic nuclei at 5 uM after 24 hrs by acridine orange/ethidium bromide staining based fluorescence microscopy in presence of 1-bromoheptane; assay type: functional; in short: as §1
HL-60 [11] = experiment: Induction of apoptosis in human HL60 cells assessed as apoptotic nuclei at 5 uM after 24 hrs by acridine orange/ethidium bromide staining based fluorescence microscopy in presence of 1-bromoheptane; assay type: functional; in short: as §1
SF-295 [12] = experiment: Induction of apoptosis in human SF295 cells assessed as apoptotic nuclei at 5 uM after 24 hrs by acridine orange/ethidium bromide staining based fluorescence microscopy in presence of 1-bromoheptane; assay type: functional; in short: as §1

Row | Structure (SMILES) | IC50 (SF-295 [1]) | IC50 (HL-60 [2]) | IC50 (PBMC) | IC50 (MDA-MB-435 [3]) | IC50 (HCT-8 [4]) | Activity (SF-295 [5]) | Activity (MDA-MB-435 [6]) | Activity (HL-60 [7]) | Activity (HCT-8 [8]) | Activity (HCT-8 [9]) | Activity (MDA-MB-435 [10]) | Activity (HL-60 [11]) | Activity (SF-295 [12])
1 | CC(C)CC1=C(O)C(=O)C2=C(CCCC2)C1=O | > 21.4 µM | > 21.4 µM | > 21.4 µM | > 21.4 µM | > 21.4 µM |  |  |  |  |  |  |  | 
2 | O=C1c2ccccc2C(=O)c2c1ccc1nc(-c3ccccc3F)[nH]c21 | > 14.6 µM | > 14.6 µM | > 14.6 µM | > 14.6 µM | > 14.6 µM |  |  |  |  |  |  |  | 
3 | CC1(C)OC2=C(C(=O)C(=O)c3ccccc32)[C@H](N=[N+]=[N-])[C@H]1Br | 1.93 µM | 1.43 µM | 3.58 µM | 1.54 µM | 2.42 µM |  |  |  |  |  |  |  | 
4 | CC(C)CC1=C(OC2(CC(C)C)C(=O)C(=O)c3ccccc3C2=O)C(=O)c2ccccc2C1=O (stereo not given) | > 10.9 µM | > 10.9 µM | > 10.9 µM | > 10.9 µM | > 10.9 µM |  |  |  |  |  |  |  | 
5 | COc1ccc(-c2cn([C@H]3C4=C(OC(C)(C)[C@@H]3Br)c3ccccc3C(=O)C4=O)nn2)cc1 | 3.01 µM | 1.88 µM | 2.52 µM | 1.92 µM | 3.21 µM |  |  |  |  |  |  |  | 
6 | CCCC1=C(O)C(=O)C2=C(CCCC2)C1=O | > 22.7 µM | > 22.7 µM | > 22.7 µM | > 22.7 µM | 3.99 µM |  |  |  |  |  |  |  | 
7 | CCCC1=C(O)C(=O)c2ccccc2C1=O |  | > 23.1 µM | > 23.1 µM | > 23.1 µM | > 23.1 µM |  |  |  |  |  |  |  | 
8 | O=C1c2ccccc2C(=O)c2c1ccc1nc(-c3ccc(O)cc3)[nH]c21 | > 14.7 µM | > 14.7 µM | > 14.7 µM | > 14.7 µM | > 14.7 µM | 5.93% | 9.56% | 10.7% | 8.51% | 11.16% | 13.07% | 14.26% | 10.18%
9 | Cc1ccc(-c2nc3ccc4c(c3[nH]2)C(=O)c2ccccc2C4=O)cc1 | > 14.8 µM | > 14.8 µM | > 14.8 µM | > 14.8 µM | > 14.8 µM | 5.82% | 7.49% | 5.27% | 8.72% | 9.31% | 12.27% | 9.62% | 4.17%
10 | COc1cc(-c2nc3ccc4c(c3[nH]2)C(=O)c2ccccc2C4=O)ccc1O | > 13.6 µM | > 13.6 µM | > 13.6 µM | > 13.6 µM | > 13.6 µM |  |  |  |  |  |  |  | 
11 | CC(C)=CCC1=C(OC2(CC=C(C)C)C(=O)C(=O)c3ccccc3C2=O)C(=O)c2ccccc2C1=O (stereo not given) | > 10.4 µM | > 10.4 µM | > 10.4 µM | > 10.4 µM | 9.76 µM | 11.45% | 4.72% | 11.17% | 8.52% | 9.16% | 5.82% | 8.46% | 7.3%
12 | CCCC1=C(OC2(CCC)C(=O)C(=O)C3=C(CCCC3)C2=O)C(=O)C2=C(CCCC2)C1=O (stereo not given) | > 11.4 µM | > 11.4 µM | > 11.4 µM | > 11.4 µM | > 11.4 µM | 11.73% | 8.56% | 9.13% | 9.27% | 11.7% | 12.09% | 11.04% | 13.97%
13 | O=C1c2ccccc2C(=O)c2c1ccc1nc(-c3cccc(O)c3)[nH]c21 | > 14.7 µM | > 14.7 µM | > 14.7 µM | > 14.7 µM | > 14.7 µM | 13.51% | 12.51% | 10.49% | 12.73% | 7.25% | 13.75% | 8.17% | 9.66%
14 | CC(C)CCC1=C(OC2(CCC(C)C)C(=O)C(=O)c3ccccc3C2=O)C(=O)c2ccccc2C1=O (stereo not given) | > 10.3 µM | > 10.3 µM | > 10.3 µM | > 10.3 µM | > 10.3 µM | 7.94% | 9.51% | 8.13% | 8.71% | 11.46% | 7.44% | 4.17% | 8.01%
15 | CC(C)CCC1=C(OC2(CCC(C)C)C(=O)C(=O)C3=C(CCCC3)C2=O)C(=O)C2=C(CCCC2)C1=O (stereo not given) | > 10.1 µM | > 10.1 µM | > 10.1 µM | > 10.1 µM | > 10.1 µM | 8.33% | 8.38% | 10.21% | 5.85% | 10.33% | 13.72% | 10.62% | 12.06%
